Screening data as filed in PubChem.
hERG protect = hERG (human) protection from proarrhythmic block | Q12809 | CHO-hERG, FluxOR thallium flux, dofetilide IC70 present | activation (rescue from dofetilide block), less the hit threshold, % at 10 µM | 310,000 compounds, 0.51% hits | AID 1511;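 active = activation above the mean of controls blocked by dofetilide plus 5 SD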;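 also: thallium influx through hERG after potassium depolarization seen as dye fluorescence rise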
KCNQ1 block = blocks the human KCNQ1 potassium channel | P51787 | CHO-K1 KCNQ1, FluxOR thallium flux fluorescence; stronger effect = higher value | B-score at 10 µM | 310,000 compounds, 1.3% hits;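 active = compounds whose thallium flux B-score, printed positive for inhibition, exceeds three library SD while starting fluorescence stays within three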;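 also: channel opened by potassium depolarization with thallium stimulus after 20 min compound exposure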
KCNQ1 act = potentiates or activates the human KCNQ1 potassium channel | P51787 | CHO-K1 KCNQ1, thallium flux FluxOR fluorescence; stronger effect = higher value | B-score at 10 µM | 310,000 compounds, 0.35% hits | AID 2648;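 active = fluorescence ratio B-score, a plate-corrected score, at least three library SD, with initial intensity B-score within 5 SD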
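Assay system: CHO-K1 cells stably expressing KCNQ1. Medium: assay buffer for compound exposure, DMSO matched across wells. Timing: 37 °C overnight plating, 90-min dark dye load, 20-min compound pretreatment. Signal: kinetic FluxOR fluorescence, 10 s baseline plus 110 s post-stimulus.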
KCNK9 inh = blocks the human KCNK9 two-pore domain potassium channel; B-score at 10 µM; 310,000 compounds, 1.2% hits; HEK293 KCNK9, FluxOR thallium flux fluorescence; stronger effect = lower value; AID 488922; Q9NPC2;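 active = ratio B-score over 3 SD below the library mean, with starting fluorescence within 5 SD of its mean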;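 also: negative B-score means less thallium flux so channel inhibition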
Kir21 block = blocks the mouse Kir2.1 inward-rectifier potassium channel; B-score at 10 µM; 310,000 compounds, 0.85% hits; HEK293-Kir2.1, FluxOR thallium flux fluorescence; stronger effect = lower value; P35561;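 active = fluorescence ratio B-score at or below minus 3 SD of library scores, with starting-brightness B-score within 2 SD, cut at about -4.2 in these data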;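 also: channel flux triggered by added potassium and thallium sulfate stimulus; B-score of peak minus minimum fluorescence over baseline after thallium stimulus; more negative B-score means stronger Kir2.1 block with less thallium influx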
Target sequence (P35561 whole entry, looked up): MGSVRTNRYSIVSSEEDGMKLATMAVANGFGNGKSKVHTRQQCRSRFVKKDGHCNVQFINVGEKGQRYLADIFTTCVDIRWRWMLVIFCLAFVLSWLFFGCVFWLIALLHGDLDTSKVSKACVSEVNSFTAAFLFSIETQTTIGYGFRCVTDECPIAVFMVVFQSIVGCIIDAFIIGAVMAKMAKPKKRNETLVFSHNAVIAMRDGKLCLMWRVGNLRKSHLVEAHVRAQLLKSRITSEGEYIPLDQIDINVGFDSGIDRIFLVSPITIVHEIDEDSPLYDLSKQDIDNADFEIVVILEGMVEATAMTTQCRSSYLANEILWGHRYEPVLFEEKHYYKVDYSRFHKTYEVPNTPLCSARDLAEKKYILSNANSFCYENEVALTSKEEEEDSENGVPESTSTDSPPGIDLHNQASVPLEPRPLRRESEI
KCNK3 block = human KCNK3 channel inhibition, primary screen. O14649. AID 602410. 340,000 compounds, 0.84% hits. CHO-KCNK3 thallium flux, FluxOR fluorescence; stronger effect = lower value. B-score at 10 µM;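 active = B-score under library mean minus 4 SD, starting fluorescence ratio at most library mean plus 5 SD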;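 also: more negative B-score means stronger inhibition of thallium flux through KCNK3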
Active calls of the source: *; i = inactive; / = no result given. Most compounds without a hit are left out; they make up all but 3.7% or so of the library.

SMILES	hERG protect	KCNQ1 block	KCNQ1 act	KCNK9 inh	Kir21 block	KCNK3 block
N#Cc1cc([N+](=O)[O-])ccc1N1CCCC1	-2	i	i	i	-1.1	i
CC1CC(C)CN(S(=O)(=O)N2CCCC(C(=O)NC(C)c3ccccc3)C2)C1 (stereo unspecified)	-7	i	i	i	0.57	i
COc1cc(CCCN2C(=S)NC[C@@H]2c2ccccc2)cc(OC)c1OC	-3	i	i	i	-0.43	i
CCOc1ccccc1-c1cc(C(=O)N/N=C/c2cccnc2)c2ccccc2n1	-6	i	i	i	1.4	i
COc1ccc(-c2c[n+](CC(=O)OC3CC(C)CCC3C(C)C)c3n2CCC3)cc1 (stereo unspecified)	-20	i	i	i	-5.2*	i
COCCCNC(=O)c1ccc2c3c(onc13)-c1ccccc1C2=O	-56	10*	i	i	-14	i
CCOc1ccc(OCCC(=O)N(CCC(C)C)c2c(N)n(Cc3ccccc3)c(=O)[nH]c2=O)cc1	-10	i	i	i	-1.1	i
Cc1ccccc1NCC(=O)Nc1cc(S(=O)(=O)N2CCCCC2)ccc1C	/	/	/	/	/	i
N=c1c2c(-c3ccccc3)c(-c3ccccc3)n(Cc3ccccc3)c2ncn1CCCn1ccnc1	-20	i	i	i	-8.7*	i
CCN(CC)C(=S)NC(=O)c1ccc(Cl)cc1Cl	13*	i	17*	i	-0.41	i
N#Cc1ccc(-c2nnnn2-c2ccc3c(c2)OCO3)cc1	4.8*	i	i	i	-0.73	i
O=[N+]([O-])c1ccc(N2CCCCCC2)c([N+](=O)[O-])c1	-16	i	i	i	-0.89	i
CCCC(=O)Nc1nc2c(s1)COc1ccccc1-2	-6	i	i	i	1.8	i
COc1ccc(C(CCNCc2ccccc2)c2ccc(F)cc2)cc1 (stereo unspecified)	-16	i	i	i	-12*	i
Cc1nc(NC(=O)CN2CC(C)OC(C)C2)sc1C(=O)N(C)C (stereo unspecified)	-6	i	i	i	-0.61	i
CS(=O)(=O)C1=NSC2=NC(=O)/C(=C\c3cccn3-c3ccc(Cl)cc3)C(=N)N21	-16	7*	i	i	-1.1	i
Cc1onc(-c2ccccc2)c1CNC(=O)Nc1ccccc1	-4	i	i	i	-1.8	i
Cc1cc(Nc2ccccc2)nn1C(=O)c1ccc(Cl)cc1	-5	i	i	-7.7*	-0.63	i
Cc1ccc(C)c2sc(NC(=O)c3nc4ccccc4s3)nc12	8.9*	i	25*	i	0.39	i
Cc1nnc(N/N=C/c2ccccc2C(F)(F)F)n1N	-9	i	i	i	1.2	i
C[C@@H]1CCC(=O)N(C[C@@H](C)CC#N)CC1	0	i	i	i	-0.13	i
O=C(NC(=S)Nc1ccccc1Cl)c1ccco1	12*	i	14*	i	-0.97	i
CC(C)Oc1ccc(/C=N/NC(=O)c2nnn(-c3nonc3N)c2CN(C)c2ccccc2)cc1	-11	i	i	i	0.87	i
CCC(C)C(=O)Nc1nc(C)c(-c2csc(Nc3cc(Cl)ccc3OC)n2)s1 (stereo unspecified)	-12	i	i	i	-0.33	i
COc1ccc(OC)c(NC(=S)N2CCC(C(O)(c3ccccc3)c3ccccc3)CC2)c1	-5	i	44*	i	0.11	i
SMILES	hERG protect	KCNQ1 block	KCNQ1 act	KCNK9 inh	Kir21 block	KCNK3 block
NS(=O)(=O)c1ccc(CCNCc2cc(Br)ccc2OCc2ccccc2)cc1	-23	i	i	i	-8.2*	i
Cn1cccc1/C=N/n1c(-c2ccccc2)n[nH]c1=S	-3	i	i	i	-1.8	i
O=C(NN1C(=O)CSC1=S)C(=O)NN1C(=O)CSC1=S	5.2*	i	i	i	-0.87	i
Cc1ccc(NC(=O)C(OC(=O)c2ccccc2Cl)c2ccccc2)cc1Cl (stereo unspecified)	-3	i	i	i	-1.4	i
Oc1c(C(c2ccccn2)N2CCC(Cc3ccccc3)CC2)cc(Cl)c2cccnc12 (stereo unspecified)	-2	13*	i	i	0.06	/
CCNC(=S)N(CCc1c(C)[nH]c2ccc(F)cc12)Cc1cccnc1	-13	i	i	i	1.2	i
O=C(NC(=S)Nc1ccccc1N1CCCCC1)c1ccco1	14*	i	i	i	0.68	i
Cc1ccc(CNC(=O)COC(=O)c2cc(=O)[nH]c3ccccc23)cc1	/	/	/	/	/	i
COC(=O)C(Cc1ccc(OC(=O)c2ccc(Cl)cc2)cc1)N1Cc2ccccc2C1=O (stereo unspecified)	-19	i	i	i	0.01	i
CC1CCCCN1C(=S)NC(=O)c1cc(Br)ccc1Cl (stereo unspecified)	/	/	/	/	/	i
CN1CCN(C(CNC(=O)Nc2ccc(Cl)cc2)c2ccc(F)cc2)CC1 (stereo unspecified)	-11	6*	i	i	-0.96	i
Cc1ccc2nc(SC(C)C(=O)NCc3ccc4c(c3)OCO4)[nH]c2c1 (stereo unspecified)	19*	i	i	i	-1	i
O=S(=O)(Nc1ccc(S(=O)(=O)N2CCOCC2)cc1)c1ccc(Br)cc1	-4	i	i	i	-0.72	i
CCCC(c1nnnn1Cc1ccc(OC)cc1)N1CCN(c2ccccc2)CC1 (stereo unspecified)	-2	i	i	i	0.05	i
CCOC(=O)C1=C(CC)OC(N)=C(C#N)C1c1cccs1 (stereo unspecified)	-2	i	i	i	-1.7	i
C=CCn1c(COc2ccc(Cl)cc2)nnc1SCc1ccc(C#N)cc1	4.8*	i	i	i	-4	i
CC(=O)Nc1cccc(-c2nnc3c4ccccc4c(C)nn23)c1	52*	i	i	i	1	/
CCc1ccc(NC(=O)C2=CC(c3ccc(OC)cc3)=NS(=O)(=O)N2C)cc1	-11	i	i	-7.6*	-0.37	i
O=C(COc1ccc2ccccc2c1)NNC(=O)C(=O)Nc1ccccc1	45*	i	35*	i	0.24	i
Cc1ccc(C)n1-n1cnc2sc3c(c2c1=O)CCC3	-6	i	i	i	-0.5	i
C=CCn1c(SCc2ccc(C(=O)Nc3nccs3)cc2)nnc1-c1ccc(C)c(Cl)c1	-7	i	i	-7.2*	-1.3	i
CCCCNC(=O)c1sc(=S)n2c1[nH]c(=O)c1ccc(C(=O)NCCc3ccc(OC)c(OC)c3)cc12	-20	i	i	i	-2.4	-10*
Cc1nnc(SCC(=O)Nc2ccc(S(=O)(=O)N3CCCC3)cc2)n1N	36*	i	i	i	-0.13	i
